# Assay results taken from ChEMBL document CHEMBL1124122, “Protoberberine alkaloids as antimalarials” (J Med Chem, 1988).
# The source made the active and inactive calls.
# Experiments:
# [1] = test system: Mus musculus; assay: In vivo Mean survival time of Plasmodium berghei parasitized mice dosed at 160 mg/kg; type: functional
# Method in brief: (§1)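 Mice infected with drug-sensitive Plasmodium berghei strain KBG 173. Result given as T − C: the mean survival time of treated mice beyond that of untreated infected controls. A compound counts as active when T − C is ≥ 6.2 days.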
# [2] = test system: Mus musculus; assay: In vivo Mean survival time of Plasmodium berghei parasitized mice dosed at 40 mg/kg; type: functional; method in brief: as §1
# [3] = test system: Plasmodium falciparum; assay: (§2) In vitro antimalarial activity against Plasmodium falciparum D6; type: functional, organism-based
# Method in brief: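 Parasite growth inhibition read as uptake of tritiated hypoxanthine.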
# [4] = test system: Plasmodium falciparum; assay: In vitro antimalarial activity against Plasmodium falciparum W2; type: functional, organism-based
# Method in brief: (§3)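 Parasite growth inhibition was read out as uptake of tritiated hypoxanthine.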
# [5] = test system: Mus musculus; assay: In vivo Mean survival time of Plasmodium berghei parasitized mice dosed at 640 mg/kg; type: functional; method in brief: as §1
# [6] = test system: Mus musculus; assay: In vivo Mean survival time of Plasmodium berghei parasitized mice dosed at 640 mg/kg; Not active; type: functional, organism-based; parameters: dose 640 mg/kg
# Method in brief: (§4)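 Mice were infected with the drug-sensitive P. berghei strain KBG 173 and given the stated dose. T − C is the mean survival time of treated mice beyond that of untreated controls. A compound counts as active only if T − C is ≥ 6.2 days, and toxicity is flagged separately.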
# [7] = test system: Mus musculus; assay: In vivo Mean survival time of Plasmodium berghei parasitized mice dosed at 40 mg/kg; Not active; type: functional, organism-based; parameters: dose 40 mg/kg; method in brief: as §4
# [8] = test system: Plasmodium falciparum; assay: In vitro antimalarial activity against Plasmodium falciparum D6.; type: functional, organism-based; method in brief: as §3
# [9] = test system: Mus musculus; assay: In vivo Mean survival time of Plasmodium berghei parasitized mice dosed at 160 mg/kg; Not active; type: functional, organism-based; parameters: dose 160 mg/kg; method in brief: as §4
# [10] = test system: Mus musculus; assay: In vivo Mean survival time of Plasmodium berghei parasitized mice dosed at 640 mg/kg; Toxic; type: functional, organism-based; parameters: dose 640 mg/kg; method in brief: as §4
# [11] = test system: Plasmodium falciparum; assay: as §2; type: functional, organism-based; method in brief: as §3; remark: listed apart in the source
# [12] = test system: Mus musculus; assay: In vivo Mean survival time of Plasmodium berghei parasitized mice dosed at 160 mg/kg; Toxic; type: functional, organism-based; parameters: dose 160 mg/kg; method in brief: as §4
SMILES,T-C [1],T-C [2],IC50 [3],IC50 [4],T-C [5],T-C [6],T-C [7],IC50 [8],T-C [9],T-C [10],IC50 [11],T-C [12]
COc1ccc2c(c1OC)C[N+]1([O-])CCc3cc4c(cc3C1C2)OCO4 (stereo not given),0.2 days,0 days,0.565 µg/mL,0.558 µg/mL,0 days,,,,,,,
COc1ccc2c(c1OC)C(C#N)N1CCc3cc4c(cc3C1=C2)OCO4 (stereo not given),,,,0.143 µg/mL,,inactive,inactive,0.101 µg/mL,inactive,,,
COc1ccc2c(c1OC)C[N+]1(C)CCc3cc4c(cc3C1C2)OCO4.[I-] (stereo not given),,,0.97 µg/mL,1.34 µg/mL,,inactive,inactive,,inactive,,,
COc1ccc2c(OC)c3[n+](cc2c1OC)CCc1cc2c(cc1-3)OCO2,-0.2 days,-0.2 days,,0.701 µg/mL,0.2 days,,,0.568 µg/mL,,,,
COc1ccc2cc3[n+](cc2c1OC)CCc1cc2c(cc1-3)OCO2.[Cl-] [BERBERINE CHLORIDE],1 days,0.6 days,,0.148 µg/mL,,,,,,Toxic,0.141 µg/mL,
COc1ccc2c(c1OC)CN1CCc3cc4c(cc3[C@@H]1C2)OCO4 [CANADINE],0.1 days,0.1 days,0.555 µg/mL,1.74 µg/mL,0.3 days,,,,,,,
COc1ccc2c(c1OC)CN1CCc3cc4c(cc3C1=C2)OCO4 [DIHYDROBERBERINE],,-0.2 days,0.12 µg/mL,0.171 µg/mL,,,,,,Toxic,,Toxic
COc1cc2c(cc1O)CC[n+]1cc3c(OC)c(OC)ccc3cc1-2.[Cl-] [JATRORRHIZINE CHLORIDE],,,0.422 µg/mL,1.61 µg/mL,,inactive,inactive,,inactive,,,
COc1ccc2cc3n(c(=O)c2c1OC)CCc1cc2c(cc1-3)OCO2 [OXYBERBERINE],0.5 days,0.1 days,,2.01 µg/mL,0.3 days,,,0.557 µg/mL,,,,
COc1cc2c(cc1OC)-c1cc3ccc(OC)c(OC)c3c[n+]1CC2.[Cl-] [PALMATINE CHLORIDE],,0.5 days,,0.163 µg/mL,,,,0.281 µg/mL,,Toxic,,Toxic
